molecular target: T1, Amine oxidase [flavin-containing] B (Homo sapiens, UniProt P27338); assay: Competitive inhibition of human recombinant monoamine oxidase-B using kynuramine as substrate by Lineweaver-Burk plot analysis
T1 sequence (P27338 whole entry): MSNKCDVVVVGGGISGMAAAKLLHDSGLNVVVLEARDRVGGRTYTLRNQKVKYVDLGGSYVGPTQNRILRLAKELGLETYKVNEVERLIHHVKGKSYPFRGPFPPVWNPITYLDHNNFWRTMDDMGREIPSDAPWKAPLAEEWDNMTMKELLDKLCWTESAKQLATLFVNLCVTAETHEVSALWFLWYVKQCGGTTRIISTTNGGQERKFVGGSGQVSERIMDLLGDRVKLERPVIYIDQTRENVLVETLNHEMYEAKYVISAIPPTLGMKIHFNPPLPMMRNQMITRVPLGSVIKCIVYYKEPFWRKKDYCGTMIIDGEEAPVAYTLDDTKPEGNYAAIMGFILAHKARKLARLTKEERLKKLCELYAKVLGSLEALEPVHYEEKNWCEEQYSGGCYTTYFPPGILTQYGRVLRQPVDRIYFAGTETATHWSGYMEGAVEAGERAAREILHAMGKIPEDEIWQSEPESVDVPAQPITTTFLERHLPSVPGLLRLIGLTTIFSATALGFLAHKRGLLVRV
In short: (§1)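 Recombinant human MAO-A or MAO-B with kynuramine as substrate. Initial rates were recorded at 4 substrate concentrations, without inhibitor and with three inhibitor concentrations. Lineweaver–Burk (1/v vs 1/[S]) plots were built from these rates. Product […] was read by fluorescence in alkaline medium (ex 310 nm, em 400 nm).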

| Structure (SMILES) | Ki |
| --- | --- |
| O=C1OCc2ccc(OCc3ccc(C(F)(F)F)cc3)cc21 | 0.7 nM |

molecular target: T1, Amine oxidase [flavin-containing] B; assay: Inhibition of human recombinant monoamine oxidase-B assessed as kynuramine conversion to […] at 100 uM after 20 mins by fluorescence spectrophotometric analysis

| Structure (SMILES) | inhibition (INH) |
| --- | --- |
| O=C1OCc2ccc(NCc3ccccc3)cc21 | Not Active |

molecular target: T2, Amine oxidase [flavin-containing] B (Rattus norvegicus, UniProt P19643); assay: Inhibition of rat brain monoamine oxidase-B
T2 sequence (P19643 whole entry): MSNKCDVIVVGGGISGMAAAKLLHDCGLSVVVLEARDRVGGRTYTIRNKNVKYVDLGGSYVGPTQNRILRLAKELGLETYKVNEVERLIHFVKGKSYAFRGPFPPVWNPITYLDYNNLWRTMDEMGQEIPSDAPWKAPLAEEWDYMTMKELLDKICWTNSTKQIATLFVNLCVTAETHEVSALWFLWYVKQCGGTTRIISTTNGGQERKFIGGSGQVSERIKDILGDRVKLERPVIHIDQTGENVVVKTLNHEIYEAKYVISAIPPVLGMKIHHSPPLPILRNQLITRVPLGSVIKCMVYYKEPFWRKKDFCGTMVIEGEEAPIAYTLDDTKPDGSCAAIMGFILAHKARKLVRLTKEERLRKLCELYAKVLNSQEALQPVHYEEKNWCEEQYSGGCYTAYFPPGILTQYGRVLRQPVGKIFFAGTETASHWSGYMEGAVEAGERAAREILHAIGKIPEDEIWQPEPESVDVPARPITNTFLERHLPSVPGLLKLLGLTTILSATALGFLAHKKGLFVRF

| Structure (SMILES) | IC50 |
| --- | --- |
| O=C1OCc2ccc(OCc3ccccc3)cc21 | 230 nM |

molecular target: T1, Amine oxidase [flavin-containing] B; assay: (§2) Reversible inhibition of human recombinant monoamine oxidase-B using kynuramine as substrate assessed as residual enzyme activity treated at 100 times IC50 preincubated for 30 mins prior to substrate addition followed by 100 fold dilution measured after 20 mins by fluorescence spectrophotometric analysis relative to control

| Structure (SMILES) | Activity |
| --- | --- |
| O=C1OCc2ccc(OCc3ccc(C(F)(F)F)cc3)cc21 | 14% |

molecular target: T3, Amine oxidase [flavin-containing] A (Homo sapiens, UniProt P21397); assay: as §2, with “monoamine oxidase-A” for “monoamine oxidase-B”, “at 10” for “at 100”
T3 sequence (P21397 whole entry): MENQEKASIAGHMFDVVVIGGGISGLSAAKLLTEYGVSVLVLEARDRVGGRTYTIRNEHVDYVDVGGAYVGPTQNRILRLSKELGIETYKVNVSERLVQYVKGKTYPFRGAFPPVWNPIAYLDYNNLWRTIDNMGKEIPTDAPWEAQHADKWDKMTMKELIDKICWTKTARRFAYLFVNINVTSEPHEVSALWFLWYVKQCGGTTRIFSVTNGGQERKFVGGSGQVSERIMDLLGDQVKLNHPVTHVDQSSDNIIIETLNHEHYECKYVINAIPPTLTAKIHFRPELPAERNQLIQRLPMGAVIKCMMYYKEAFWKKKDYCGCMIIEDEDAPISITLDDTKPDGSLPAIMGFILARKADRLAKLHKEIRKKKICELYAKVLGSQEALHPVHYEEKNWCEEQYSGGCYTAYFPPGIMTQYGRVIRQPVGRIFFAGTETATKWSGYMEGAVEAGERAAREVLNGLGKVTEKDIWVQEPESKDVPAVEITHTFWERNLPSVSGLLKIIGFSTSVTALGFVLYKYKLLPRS

| Structure (SMILES) | Activity |
| --- | --- |
| O=C1OCc2ccc(OCCCc3ccccc3)cc21 | 86% |

molecular target: T3, Amine oxidase [flavin-containing] A; assay: Competitive inhibition of human recombinant monoamine oxidase-A using kynuramine as substrate by Lineweaver-Burk plot analysis; in short: as §1

| Structure (SMILES) | Ki |
| --- | --- |
| O=C1OCc2ccc(OCCCc3ccccc3)cc21 | 62 nM |

molecular target: T1, Amine oxidase [flavin-containing] B; assay: Quasi-reversible inhibition of human recombinant monoamine oxidase-B using kynuramine as substrate treated at 10 to 100 times IC50 preincubated for 30 mins prior to substrate addition followed by 100 fold dilution measured after 20 mins by fluorescence spectrophotometric analysis

| Structure (SMILES) | inhibition (INH) |
| --- | --- |
| O=C1OCc2ccc(OCc3ccc(C(F)(F)F)cc3)cc21 | Active |

molecular target: T1, Amine oxidase [flavin-containing] B; assay: Competitive inhibition of human recombinant monoamine oxidase-B using kynuramine as substrate by Cheng and Prusoff equation analysis

| Structure (SMILES) | Ki |
| --- | --- |
| O=C1OCc2ccc(OCc3ccc(C(F)(F)F)cc3)cc21 | 0.6 nM |

molecular target: T1, Amine oxidase [flavin-containing] B; assay: Competitive inhibition of human recombinant monoamine oxidase-B using kynuramine as substrate by Morrison equation analysis

| Structure (SMILES) | Ki |
| --- | --- |
| O=C1OCc2ccc(OCc3ccc(C(F)(F)F)cc3)cc21 | 0.46 nM |

molecular target: T3, Amine oxidase [flavin-containing] A; assay: as §2, with “oxidase-A” for “oxidase-B”

| Structure (SMILES) | Activity |
| --- | --- |
| O=C1OCc2ccc(OCCCc3ccccc3)cc21 | 45% |

molecular target: T1, Amine oxidase [flavin-containing] B; assay: Inhibition of human recombinant monoamine oxidase-B assessed as kynuramine conversion to 6-hydroxyquinoline after 20 mins by fluorescence spectrophotometric analysis

| Structure (SMILES) | IC50 |
| --- | --- |
| O=C1OCc2ccc(OCc3ccc(I)cc3)cc21 | 1.8 nM |
| O=C1OCc2ccc(OCCc3ccc(Cl)cc3)cc21 | 48 nM |
| O=C1OCc2ccc(OCc3ccccc3)cc21 | 24 nM |
| O=C1OCc2ccc(OCc3ccc(F)cc3)cc21 | 6.4 nM |
| O=C1OCc2ccc(OCC3CCCCC3)cc21 | 12 nM |
| O=C1OCc2ccccc21 | 28600 nM |
| O=C1OCc2ccc(OCCCc3ccccc3)cc21 | 6.2 nM |
| Cc1ccc(COc2ccc3c(c2)C(=O)OC3)cc1 | 9 nM |
| O=C1OCc2ccc(OCCOc3ccc(F)cc3)cc21 | 7.4 nM |
| O=C1OCc2ccc(OCc3ccc(C(F)(F)F)cc3)cc21 | 1.4 nM |
| O=C1OCc2ccc(OCCOc3ccc(Cl)cc3)cc21 | 11 nM |
| O=C1OCc2ccc(OCCOc3ccccc3)cc21 | 18 nM |
| O=C1OCc2ccc(OCCc3ccccc3)cc21 | 47 nM |
| O=C1OCc2ccc(OCc3cccc(Br)c3)cc21 | 3.5 nM |
| O=C1OCc2ccc(OCCc3ccc(F)cc3)cc21 | 68 nM |
| Cc1ccc(CCOc2ccc3c(c2)C(=O)OC3)cc1 | 81 nM |
| O=C1OCc2ccc(OCc3ccc(Cl)cc3)cc21 | 2.8 nM |
| O=C1OCc2ccc(OCc3ccc(Br)cc3)cc21 | 2.4 nM |
| O=C1OCc2ccc(OCCOc3ccc(Br)cc3)cc21 | 12 nM |

molecular target: T1, Amine oxidase [flavin-containing] B; assay: as §2, with “at 10” for “at 100”

| Structure (SMILES) | Activity |
| --- | --- |
| O=C1OCc2ccc(OCc3ccc(C(F)(F)F)cc3)cc21 | 68% |

molecular target: T3, Amine oxidase [flavin-containing] A; assay: as §2, with “Irreversible inhibition” for “Reversible inhibition”, “monoamine oxidase-A” for “monoamine oxidase-B”, “at 10” for “at 100”

| Structure (SMILES) | Activity |
| --- | --- |
| C#CCN(C)Cc1ccccc1 [PARGYLINE] | 1% |

species on record: Homo sapiens; assay: Selectivity index, ratio of IC50 for human recombinant monoamine oxidase-A to IC50 for human recombinant monoamine oxidase-B
In short: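 Selectivity for MAO-B, given as IC50(MAO-A)/IC50(MAO-B). Both IC50s came from recombinant human enzymes, with kynuramine oxidation to fluorescent […] read at ex 310 / em 400 nm in alkaline medium.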

| Structure (SMILES) | Ratio IC50 |
| --- | --- |
| O=C1OCc2ccc(OCc3ccc(I)cc3)cc21 | 189 |
| O=C1OCc2ccc(OCCc3ccc(Cl)cc3)cc21 | 10 |
| O=C1OCc2ccc(OCc3ccccc3)cc21 | 50 |
| O=C1OCc2ccc(OCc3ccc(F)cc3)cc21 | 84 |
| O=C1OCc2ccc(OCC3CCCCC3)cc21 | 16 |
| O=C1OCc2ccccc21 | 1.6 |
| O=C1OCc2ccc(OCCCc3ccccc3)cc21 | 16 |
| Cc1ccc(COc2ccc3c(c2)C(=O)OC3)cc1 | 118 |
| O=C1OCc2ccc(OCCOc3ccc(F)cc3)cc21 | 43 |
| O=C1OCc2ccc(OCc3ccc(C(F)(F)F)cc3)cc21 | 214 |
| O=C1OCc2ccc(OCCOc3ccc(Cl)cc3)cc21 | 13 |
| O=C1OCc2ccc(OCCOc3ccccc3)cc21 | 106 |
| O=C1OCc2ccc(OCCc3ccccc3)cc21 | 68 |
| O=C1OCc2ccc(OCc3cccc(Br)c3)cc21 | 180 |
| O=C1OCc2ccc(OCCc3ccc(F)cc3)cc21 | 16 |
| Cc1ccc(CCOc2ccc3c(c2)C(=O)OC3)cc1 | 90 |
| O=C1OCc2ccc(OCc3ccc(Cl)cc3)cc21 | 61 |
| O=C1OCc2ccc(OCc3ccc(Br)cc3)cc21 | 96 |
| O=C1OCc2ccc(OCCOc3ccc(Br)cc3)cc21 | 20 |

molecular target: T3, Amine oxidase [flavin-containing] A; assay: Competitive inhibition of human recombinant monoamine oxidase-A using kynuramine as substrate by Cheng and Prusoff equation analysis

| Structure (SMILES) | Ki |
| --- | --- |
| O=C1OCc2ccc(OCCCc3ccccc3)cc21 | 25 nM |

molecular target: T1, Amine oxidase [flavin-containing] B; assay: Ratio of phthalide IC50 to compound IC50 for human recombinant monoamine oxidase-B

| Structure (SMILES) | Ratio IC50 |
| --- | --- |
| O=C1OCc2ccc(OCc3ccccc3)cc21 | 1000 |

molecular target: T3, Amine oxidase [flavin-containing] A; assay: Inhibition of human recombinant monoamine oxidase-A assessed as kynuramine conversion to […] after 20 mins by fluorescence spectrophotometric analysis

| Structure (SMILES) | IC50 |
| --- | --- |
| O=C1OCc2ccc(OCc3ccc(I)cc3)cc21 | 344 nM |
| O=C1OCc2ccc(NCc3ccccc3)cc21 | 59900 nM |
| O=C1OCc2ccc(OCCc3ccc(Cl)cc3)cc21 | 498 nM |
| O=C1OCc2ccc(OCc3ccccc3)cc21 | 1190 nM |
| O=C1OCc2ccc(OCc3ccc(F)cc3)cc21 | 542 nM |
| O=C1OCc2ccc(OCC3CCCCC3)cc21 | 185 nM |
| O=C1OCc2ccccc21 | 44900 nM |
| O=C1OCc2ccc(OCCCc3ccccc3)cc21 | 96 nM |
| Cc1ccc(COc2ccc3c(c2)C(=O)OC3)cc1 | 1060 nM |
| O=C1OCc2ccc(OCCOc3ccc(F)cc3)cc21 | 323 nM |
| O=C1OCc2ccc(OCc3ccc(C(F)(F)F)cc3)cc21 | 304 nM |
| O=C1OCc2ccc(OCCOc3ccc(Cl)cc3)cc21 | 137 nM |
| O=C1OCc2ccc(OCCOc3ccccc3)cc21 | 1910 nM |
| O=C1OCc2ccc(OCCc3ccccc3)cc21 | 3210 nM |
| O=C1OCc2ccc(OCc3cccc(Br)c3)cc21 | 629 nM |
| O=C1OCc2ccc(OCCc3ccc(F)cc3)cc21 | 1070 nM |
| Cc1ccc(CCOc2ccc3c(c2)C(=O)OC3)cc1 | 7330 nM |
| O=C1OCc2ccc(OCc3ccc(Cl)cc3)cc21 | 172 nM |
| O=C1OCc2ccc(OCc3ccc(Br)cc3)cc21 | 227 nM |
| O=C1OCc2ccc(OCCOc3ccc(Br)cc3)cc21 | 240 nM |

— ChEMBL document CHEMBL2390879, “Inhibition of monoamine oxidase by phthalide analogues” (Bioorg Med Chem Lett, 2013)
